Source: paper PMC4363136 (Biochemical pharmacology, 2014)

Legend:
[1] = test system: PC-3 cells; assay: MTT cell proliferation assay, PC-3; type: cell-based, human
Outline: (§1)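 Cell lines were grown in medium with 10% FBS and 1% penicillin/streptomycin: PC-3 in RPMI; HeLa, MIA PaCa-2 and T24 in DMEM. Cells were seeded at 5×10^3 per well, attached overnight, then given test compound (0–500 µM, from PBS solution, diluted in medium) for 48 h. MTT was added for 4 h and formazan dissolved in DMSO. A570 was read. IC50 is the concentration giving 50% inhibition of proliferation.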

[2] = test system: T24 bladder cancer cells; assay: MTT cell proliferation assay, T24; type: cell-based
Outline: as §1

[3] = test system: MAPs rich tubulin; assay: GTPase activity assay; type: biochemical, goat; details: different concentrations of compound, 10 min
[4] = Pharmacokinetics after intravenous administration; type: in vivo, CD-1 mice
Outline: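 Male CD-1 mice, fasted 3 h, received a single IV dose of test compound at 5 mg/kg in water. Blood was sampled sparsely from the retro-orbital plexus at 5 min–24 h into K2EDTA. Plasma was protein-precipitated with acetonitrile and 7-hydroxynoscapine internal standard, then quantified by positive-mode MRM LC-MS/MS (calibration 1 ng/mL–1 µg/mL). Non-compartmental analysis: linear-trapezoid AUC, CL and Vss from IV data, C0 back-extrapolated.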

[5] = test system: HeLa cells; assay: MTT cell proliferation assay, HeLa; type: cell-based; details: 48 h
Outline: as §1

[6] = test system: MAPs-rich tubulin; assay: Light scattering assay of MAPs-rich tubulin polymerization; type: biochemical, goat; details: 50 µM compound, 1 mg/ml MAPs-rich tubulin, 37°C, 400 nm
[7] = test system: MIA PaCa-2 cells; assay: MTT cell proliferation assay, MIA PaCa-2; type: cell-based
Outline: as §1

[8] = Pharmacokinetics after oral administration; type: in vivo, CD-1 mice; details: for Fold increase in F compared to Nos: oral 50 mg/kg
Outline: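 Male CD-1 mice (3 per group), fasted 3 h, were dosed once by oral gavage at 50 mg/kg in water. Plasma was collected by sparse retro-orbital sampling at 5 min–24 h. Samples were acetonitrile-precipitated with internal standard and assayed by LC-MS/MS (1 ng/mL–1 µg/mL). Non-compartmental analysis: linear-trapezoid AUClast, Cmax taken as observed. F is dose-normalized oral AUClast over IV (5 mg/kg) AUClast.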

[9] = test system: pure tubulin; assay: Light scattering assay of pure tubulin polymerization; type: biochemical, goat; details: 10 µM tubulin, 1M monosodium glutamate
[10] = test system: PC-3 cells; assay: Immunofluorescence confocal microscopy of spindle morphology; type: cell-based, human; details: 12h and 24h
Outline: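 PC-3 cells were grown on glass coverslips and exposed to test compound for 12 h or 24 h. Cells were fixed in −20 °C methanol for 10 min, then blocked in 2% BSA/PBS at 37 °C for 1 h. They were stained with anti-α- and anti-γ-tubulin (1:1000, 45 min, 37 °C) and Alexa Fluor 488/555 secondaries (1:1000, 45 min, 37 °C). DNA was stained with DAPI. Slides were mounted in antifade and imaged by confocal microscopy.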

[11] = test system: pure tubulin; assay: GTPase activity assay; type: biochemical, goat; details: 50 µM compound, compared to control
[12] = male, CD-1, mouse, plasma, iv, 5 mg/kg
[13] = male, CD-1, mouse, plasma, po, 50 mg/kg
[14] = oral gavage 50 mg/kg, CD-1 mice, plasma

COc1ccc2c(c1OC)C(=O)O[C@@H]2[C@H]1c2c(cc3c(c2OC)OCO3)CCN1C [Compound 1, Noscapine, reference compound]
IC50 ([1]; Homo sapiens, PC-3, 48 h): 100 µM | IC50 ([2]; 48 h): 83 µM | change in GTPase activity of MAPs-rich tubulin [3]: remained almost unchanged | AUC(0-t) [4, 12]: 479 ng·h/mL | C0 [4, 12]: 1210 ng/mL | Vd [4, 12]: 4.55 L/kg | clearance [4, 12]: 174 mL/min/kg | half-life [4, 12]: 23.4 min | IC50 ([5]; Homo sapiens): 436 µM | Percent decrease in light scattering of MAP-tubulin [6]: 11 ± 4% | IC50 ([7]; Homo sapiens, MIA PaCa-2, 48 h): 105 µM | AUC(0-t) [8, 13]: 603 ng·h/mL | Tmax [8, 13]: 4.8 min | bioavailability [8, 13]: 13% | Cmax ([8]; oral gavage 50 mg/kg, CD-1 mice, plasma, listed as Nos, 50 mg/kg): 1156 ± 19 ng/mL | % Decrease in light scattering of pure tubulin ([9]; 10 µM compound): 5±1.5% | % Decrease in light scattering of pure tubulin ([9]; 25 µM compound): 9±2.6% | % Decrease in light scattering of pure tubulin ([9]; 50 µM compound): 13±2.9%

COc1ccc2c(c1OC)C(=O)O[C@@H]2[C@H]1c2c(c(Br)c3c(c2OC)OCO3)CCN1C [Compound 2, (S)-3-((R)-9-bromo-4-methoxy-6-methyl-5,6,7,8-tetrahydro-[1,3]dioxolo[4,5-g]isoquinolin-5-yl)-6,7-dimethoxyisobenzofuran-1(3H)-one, reference compound]
IC50 ([2]; 48 h): 191 µM | IC50 ([5]; Homo sapiens): 436 µM

COc1ccc2c(c1OC)C(=O)O[C@@H]2[C@H]1c2c(c(NCCC[N+](C)(C)C)c3c(c2OC)OCO3)CCN1C.[Br-] [Compound 4a, 3-(((R)-5-((S)-4,5-dimethoxy-3-oxo-1,3-dihydroisobenzofuran-1-yl)-4-methoxy-6-methyl-5,6,7,8-tetrahydro-[1,3]dioxolo[4,5-g]isoquinolin-9-yl)amino)-N,N,N-trimethylpropan-1-aminium bromide]
Percent decrease in light scattering of MAP-tubulin [6]: 29 ± 5%

COc1ccc2c(c1OC)C(=O)O[C@@H]2[C@H]1c2c(c(NCCCCS(=O)(=O)O)c3c(c2OC)OCO3)CCN1C [Compound 4b, 4-(((R)-5-((S)-4,5-dimethoxy-3-oxo-1,3-dihydroisobenzofuran-1-yl)-4-methoxy-6-methyl-5,6,7,8-tetrahydro-[1,3]dioxolo[4,5-g]isoquinolin-9-yl)amino)butane-1-sulfonic acid]
IC50 ([1]; Homo sapiens, PC-3, 48 h): 490 µM | Percent decrease in light scattering of MAP-tubulin [6]: 30 ± 9%

COc1ccc2c(c1OC)C(=O)O[C@@H]2[C@H]1c2c(c(NCCCS(=O)(=O)O)c3c(c2OC)OCO3)CCN1C [Compound 4c, 3-(((R)-5-((S)-4,5-dimethoxy-3-oxo-1,3-dihydroisobenzofuran-1-yl)-4-methoxy-6-methyl-5,6,7,8-tetrahydro-[1,3]dioxolo[4,5-g]isoquinolin-9-yl)amino)propane-1-sulfonic acid]
Percent decrease in light scattering of MAP-tubulin [6]: 27 ± 10%

COc1ccc2c(c1OCCC[N+](C)(C)C)C(=O)O[C@@H]2[C@H]1c2c(cc3c(c2OC)OCO3)CCN1C.[Br-] [Compound 6a, 3-(((S)-5-methoxy-1-((R)-4-methoxy-6-methyl-5,6,7,8-tetrahydro-[1,3]dioxolo[4,5-g]isoquinolin-5-yl)-3-oxo-1,3-dihydroisobenzofuran-4-yl)oxy)-N,N,N-trimethylpropan-1-aminium bromide]
Percent decrease in light scattering of MAP-tubulin [6]: 19 ± 6%

COc1ccc2c(c1OCCCCS(=O)(=O)O)C(=O)O[C@@H]2[C@H]1c2c(cc3c(c2OC)OCO3)CCN1C [Compound 6b, 4-(((S)-5-methoxy-1-((R)-4-methoxy-6-methyl-5,6,7,8-tetrahydro-[1,3]dioxolo[4,5-g]isoquinolin-5-yl)-3-oxo-1,3-dihydroisobenzofuran-4-yl)oxy)butane-1-sulfonic acid]
IC50 ([1]; Homo sapiens, PC-3, 48 h): 19 µM | IC50 ([2]; 48 h): 3.3 µM | change in GTPase activity of MAPs-rich tubulin [3]: increased significantly | AUC(0-t) [4, 12]: 198 ng·h/mL | C0 [4, 12]: 502 ng/mL | Vd [4, 12]: 9.53 L/kg | clearance [4, 12]: 369 mL/min/kg | half-life [4, 12]: 37.8 min | IC50 ([5]; Homo sapiens): 66 µM | Percent decrease in light scattering of MAP-tubulin [6]: 74 ± 13% | spindle / mitotic phenotype [10]: induced a multipolar phenotype | IC50 ([7]; Homo sapiens, MIA PaCa-2, 48 h): 30 µM | change in GTPase activity of pure tubulin [11]: did not change significantly | AUC(0-t) [8, 13]: 611 ng·h/mL | Tmax [8, 13]: 4.8 min | bioavailability [8, 13]: 27% | Cmax ([8]; oral gavage 50 mg/kg, CD-1 mice, plasma, 50 mg/kg): 2970 ± 60 ng/mL | % Decrease in light scattering of pure tubulin ([9]; 10 µM compound): 14±6% | % Decrease in light scattering of pure tubulin ([9]; 25 µM compound): 25±7.6% | % Decrease in light scattering of pure tubulin ([9]; 50 µM compound): 35±7.2%

COc1ccc2c(c1OCCCS(=O)(=O)O)C(=O)O[C@@H]2[C@H]1c2c(cc3c(c2OC)OCO3)CCN1C [Compound 6c, 3-(((S)-5-methoxy-1-((R)-4-methoxy-6-methyl-5,6,7,8-tetrahydro-[1,3]dioxolo[4,5-g]isoquinolin-5-yl)-3-oxo-1,3-dihydroisobenzofuran-4-yl)oxy)propane-1-sulfonic acid]
IC50 ([1]; Homo sapiens, PC-3, 48 h): 275 µM | Percent decrease in light scattering of MAP-tubulin [6]: 32 ± 14%

COc1ccc2c(c1OCCC[N+](C)(C)C)C(=O)O[C@@H]2[C@H]1c2c(c(Br)c3c(c2OC)OCO3)CCN1C.[Br-] [Compound 8a, 3-(((S)-1-((R)-9-bromo-4-methoxy-6-methyl-5,6,7,8-tetrahydro-[1,3]dioxolo[4,5-g]isoquin-olin-5-yl)-5-methoxy-3-oxo-1,3-dihydroisobenzofuran-4-yl)oxy)-N,N,N-trimethylpropan-1-aminium bromide]
Percent decrease in light scattering of MAP-tubulin [6]: 30 ± 12%

COc1ccc2c(c1OCCCCS(=O)(=O)O)C(=O)O[C@@H]2[C@H]1c2c(c(Br)c3c(c2OC)OCO3)CCN1C [Compound 8b, 4-(((S)-1-((R)-9-bromo-4-methoxy-6-methyl-5,6,7,8-tetrahydro-[1,3]dioxolo[4,5-g]isoquin-olin-5-yl)-5-methoxy-3-oxo-1,3-dihydroisobenzofuran-4-yl)oxy)butane-1-sulfonic acid]
IC50 ([1]; PC-3 cells, 48 h, MTT): 29 µM | IC50 ([2]; T24, 48 h, MTT): 32 µM | CL ([4]; IV 5 mg/kg, CD-1 mice): 512 mL/min/kg | VSS ([4]; IV 5 mg/kg, CD-1 mice): 23.81 L/kg | half-life ([4]; IV 5 mg/kg, CD-1 mice): 22.8 min | AUClast ([4]; IV 5 mg/kg, CD-1 mice, plasma): 145.41 ng·h/mL | C0 ([4]; back extrapolated concentration, IV 5 mg/kg, CD-1 mice, plasma): 259.39 ng/mL | IC50 ([5]; MTT): 53 µM | Percent decrease in light scattering of MAP-tubulin [6]: 68 ± 18% | spindle / mitotic phenotype [10]: induced a multipolar phenotype | IC50 ([7]; MIA Paca-2, 48 h, MTT): 40 µM | Bioavailability F ([8]; dose normalized AUClast, oral 50 mg/kg vs IV 5 mg/kg, CD-1 mice): 11 | Fold increase in F compared to Nos ([8]; CD-1 mice, 50 mg/kg): 0.9 fold | Tmax ([8]; oral gavage 50 mg/kg, CD-1 mice): 4.8 min | AUClast [8, 14]: 164 ng·h/mL | Cmax [8, 14]: 14 ± 7 ng/mL

COc1ccc2c(c1OCCCS(=O)(=O)O)C(=O)O[C@@H]2[C@H]1c2c(c(Br)c3c(c2OC)OCO3)CCN1C [Compound 8c, 3-(((S)-1-((R)-9-bromo-4-methoxy-6-methyl-5,6,7,8-tetrahydro-[1,3]dioxolo[4,5-g]isoquinolin-5-yl)-5-methoxy-3-oxo-1,3-dihydroisobenzofuran-4-yl)oxy)propane-1-sulfonic acid]
IC50 ([1]; Homo sapiens, PC-3, 48 h): 55 µM | IC50 ([2]; 48 h): 4 µM | AUC(0-t) [4, 12]: 133 ng·h/mL | C0 [4, 12]: 307 ng/mL | Vd [4, 12]: 18.4 L/kg | clearance [4, 12]: 584 mL/min/kg | half-life [4, 12]: 42 min | IC50 ([5]; Homo sapiens): 53 µM | Percent decrease in light scattering of MAP-tubulin [6]: 61 ± 21% | spindle / mitotic phenotype [10]: induced a multipolar phenotype | IC50 ([7]; Homo sapiens, MIA PaCa-2, 48 h): 18 µM | AUC(0-t) [8, 13]: 240 ng·h/mL | Tmax [8, 13]: 4.8 min | bioavailability [8, 13]: 21% | Fold increase in F compared to Nos ([8]; CD-1 mice, 50 mg/kg): 1.7 fold

COc1cc([C@@H]2c3cc4c(cc3[C@H](O)[C@H]3COC(=O)[C@H]23)OCO4)cc(OC)c1OC [podophyllotoxin]
change in GTPase activity of MAPs-rich tubulin [3]: decreased
